Test results: PMC9334479 (Infectious Diseases and Therapy, 2022)
Where a SMILES comes first, the peptide text is derived from it.

Key:
[1] = Total plasma concentration of PMB, PMB1 and PMB2 by HPLC-MS/MS; format: in vivo, human; details: for Cmin (B1)/Cmin (B2): median (IQR)
Outline: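 Critically ill adults received IV PMB sulfate. Plasma was drawn at the sixth or later dose, 10 min after infusion end (Cmax) and just before dosing (Cmin), spun at 3500g, 2–8 °C for 10 min, and stored at −80 °C. Plasma plus polymyxin E internal standard underwent formic acid/acetonitrile extraction. Analysis used C18 gradient LC and positive MRM 402.1→101.15 (PMB1), 397.4→101.15 (PMB2). AKI was graded by RIFLE SCr criteria.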

plasma protein = test: Plasma protein binding rate by equilibrium dialysis; format: in vitro ADME; details: human, patient plasma, iv
Outline: (§1)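 Patient plasma from peak (10 min post-infusion) and trough (pre-dose) draws was dialysed against isotonic phosphate buffer, pH 7.4, across a semipermeable membrane at 37 °C for 5 h. Dialysate and plasma were matrix-matched with blank plasma or buffer, then extracted and quantified by LC–MS/MS as for total levels. fu = Cd/Cp. Total and free levels were compared by Spearman rank correlation.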

Free = format: in vivo, human; details: for Free Cmax / Free Cmin: equilibrium dialysis, median (IQR); for Correlation between total and free plasma concentrations: Spearman's rank correlation, Cmax and Cmin, Fig. 2
Outline: as §1

patients = details: cited from earlier work
[2] = pH 7.4, Protein binding rate, Cmax sample, AKI group N = 25, equilibrium dialysis, phosphate buffer pH 7.4, 37 °C, 5 h, LC-MS/MS, median (IQR)
[3] = pH 7.4, Protein binding rate, Cmax sample, non-AKI group N = 64, equilibrium dialysis, phosphate buffer pH 7.4, 37 °C, 5 h, LC-MS/MS, median (IQR)
[4] = pH 7.4, Protein binding rate, Cmin sample, AKI group N = 25, equilibrium dialysis, phosphate buffer pH 7.4, 37 °C, 5 h, LC-MS/MS, median (IQR)
[5] = pH 7.4, Protein binding rate, Cmin sample, non-AKI group N = 64, equilibrium dialysis, phosphate buffer pH 7.4, 37 °C, 5 h, LC-MS/MS, median (IQR)

Compound | Cmax (B1), RIFLE category Failure (F) ([1]; 1 patient with AKI stage Failure, total plasma peak concentration) | fraction unbound at 5 h (plasma protein; pH 7.4) | fraction unbound at 5 h (plasma protein; [2]) | fraction unbound at 5 h (plasma protein; [3]) | fraction unbound at 5 h (plasma protein; [4]) | fraction unbound at 5 h (plasma protein; [5]) | Free Cmax (Free; AKI group N = 25) | Free Cmin (Free; AKI group N = 25) | Correlation between total and free plasma concentrations (Free) | Free Cmax (Free; non-AKI group N = 64) | Free Cmin (Free; non-AKI group N = 64) | Cmin (B1)/Cmin (B2) ([1]; AKI group N = 25) | Cmin (B1)/Cmin (B2) ([1]; non-AKI group N = 64) | Incidence of AKI (patients; colistin given iv as colistimethate sodium) | Optimal cut-off trough concentration for predicting nephrotoxicity (patients; colistin-related nephrotoxicity) [mg/L]
CC[C@H](C)CCCCC(=O)N[C@@H](CCN)C(=O)N[C@H](C(=O)N[C@@H](CCN)C(=O)N[C@H]1CCNC(=O)[C@H]([C@@H](C)O)NC(=O)[C@H](CCN)NC(=O)[C@H](CCN)NC(=O)[C@H](CC(C)C)NC(=O)[C@@H](Cc2ccccc2)NC(=O)[C@H](CCN)NC1=O)[C@@H](C)O [PMB1, polymyxin B1] (HELM PEPTIDE1{[CC[C@H](C)CCCCC(=O)[*:2]].[Dab].T.[Dab].[Dab].[Dab].[dF].L.[Dab].[Dab].T}$PEPTIDE1,PEPTIDE1,5:R3-11:R2$$$V2.0) | 6.17 | 0.055 | 0.045 | 0.042 | 0.053 | 0.057 | 0.19 (0.12–0.26) μg/ml | 0.05 (0.04–0.19) μg/ml | positively correlated | 0.14 (0.11–0.18) μg/ml | 0.07 (0.04–0.10) μg/ml | – | – | – | –
CC(C)CCCCC(=O)N[C@@H](CCN)C(=O)N[C@H](C(=O)N[C@@H](CCN)C(=O)N[C@H]1CCNC(=O)[C@H]([C@@H](C)O)NC(=O)[C@H](CCN)NC(=O)[C@H](CCN)NC(=O)[C@H](CC(C)C)NC(=O)[C@@H](Cc2ccccc2)NC(=O)[C@H](CCN)NC1=O)[C@@H](C)O [PMB2, polymyxin B2] (HELM PEPTIDE1{[CC(C)CCCCC(=O)[*:2]].[Dab].T.[Dab].[Dab].[Dab].[dF].L.[Dab].[Dab].T}$PEPTIDE1,PEPTIDE1,5:R3-11:R2$$$V2.0) | – | 0.215 | 0.141 | 0.161 | 0.194 | 0.221 | 0.16 (0.14–0.19) μg/ml | 0.07 (0.06–0.09) μg/ml | positively correlated | 0.14 (0.11–0.18) μg/ml | 0.07 (0.05–0.10) μg/ml | – | – | – | –
CC[C@H](C)CCCCC(=O)N[C@@H](CCN)C(=O)N[C@H](C(=O)N[C@@H](CCN)C(=O)N[C@H]1CCNC(=O)[C@H]([C@@H](C)O)NC(=O)[C@H](CCN)NC(=O)[C@H](CCN)NC(=O)[C@H](CC(C)C)NC(=O)[C@@H](Cc2ccccc2)NC(=O)[C@H](CCN)NC1=O)[C@@H](C)O [PMB, polymyxin B] (HELM PEPTIDE1{[CC[C@H](C)CCCCC(=O)[*:2]].[Dab].T.[Dab].[Dab].[Dab].[dF].L.[Dab].[Dab].T}$PEPTIDE1,PEPTIDE1,5:R3-11:R2$$$V2.0) | – | – | – | – | – | – | – | – | – | – | – | 3.37 (2.85–3.68) | 3.27 (2.91–3.65) | – | –
colistin | – | – | – | – | – | – | – | – | – | – | – | – | – | 30–76.1% | 3.33
